According to ChEMBL document CHEMBL1123429, “Influence of alkyl chain ramification on estradiol receptor binding affinity and intrinsic activity of 1,2-dialkylated 1,2-bis(4- or 3-hydroxyphenyl)ethane estrogens and antiestrogens” (J Med Chem, 1986):
Values belong to the compound of their own block, whether it stands above or below them.

Legend:
[1] = molecular target: Estrogen receptor (Bos taurus) (UniProt Q9XSB5+P49884); test: Relative binding affinity (RBA) for calf uterine estrogen receptor; type: protein assay
Method in brief: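 Displacement of [³H]estradiol from calf uterine cytosol; incubated 16 h at 4 °C. Dextran-coated charcoal stops incubation; after centrifugation, supernatant radioactivity counted. Six competitor concentrations spanning 50% competition; % bound vs log concentration plotted to obtain concentrations halving binding for unlabeled estradiol and test compound, giving RBA. Mean of four determinations.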

[2] = molecular target: T1, Estrogen receptor (Mus musculus) (UniProt O08537+P19785); test: Inhibition of estrone-stimulated uterine growth in immature mice at 30 ug; type: functional
T1 sequence (O08537 whole entry, looked up): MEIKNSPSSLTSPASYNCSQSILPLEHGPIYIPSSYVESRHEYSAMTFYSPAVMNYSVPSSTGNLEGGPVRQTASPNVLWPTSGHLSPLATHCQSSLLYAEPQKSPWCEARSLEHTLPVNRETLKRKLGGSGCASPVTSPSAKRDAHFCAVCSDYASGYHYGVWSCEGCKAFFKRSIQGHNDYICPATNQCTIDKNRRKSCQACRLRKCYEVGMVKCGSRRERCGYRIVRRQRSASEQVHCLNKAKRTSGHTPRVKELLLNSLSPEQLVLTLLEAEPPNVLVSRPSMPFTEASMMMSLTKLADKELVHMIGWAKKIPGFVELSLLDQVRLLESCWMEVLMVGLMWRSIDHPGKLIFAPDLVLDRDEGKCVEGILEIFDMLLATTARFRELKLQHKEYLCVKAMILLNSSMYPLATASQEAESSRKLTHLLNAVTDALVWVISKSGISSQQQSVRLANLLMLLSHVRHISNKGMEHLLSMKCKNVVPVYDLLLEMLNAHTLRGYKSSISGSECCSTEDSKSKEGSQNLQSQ
T1 sequence (P19785 whole entry, looked up): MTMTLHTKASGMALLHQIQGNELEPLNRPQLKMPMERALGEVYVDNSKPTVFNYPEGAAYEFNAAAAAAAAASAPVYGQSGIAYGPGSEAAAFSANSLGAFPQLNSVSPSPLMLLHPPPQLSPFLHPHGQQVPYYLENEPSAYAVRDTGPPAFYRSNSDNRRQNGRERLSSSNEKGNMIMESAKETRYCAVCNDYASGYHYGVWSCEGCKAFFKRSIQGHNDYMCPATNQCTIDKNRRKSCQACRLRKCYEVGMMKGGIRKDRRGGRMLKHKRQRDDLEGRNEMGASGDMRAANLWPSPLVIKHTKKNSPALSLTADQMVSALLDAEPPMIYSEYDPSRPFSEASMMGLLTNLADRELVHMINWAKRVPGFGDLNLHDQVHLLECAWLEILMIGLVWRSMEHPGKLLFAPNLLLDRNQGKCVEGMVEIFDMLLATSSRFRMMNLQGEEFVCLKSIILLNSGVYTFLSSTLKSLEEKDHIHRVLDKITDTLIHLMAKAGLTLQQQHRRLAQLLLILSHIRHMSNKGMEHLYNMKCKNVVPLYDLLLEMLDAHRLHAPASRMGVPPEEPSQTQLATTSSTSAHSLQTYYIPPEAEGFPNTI
Method in brief: (§1)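 Immature female NMRI mice, 20 days old (15.0 ± 2.5 g), randomized into groups of 10. Compound in olive oil (0.1 mL) injected sc daily for 3 days together with estrone; uteri removed 24 h after the last injection, fixed in Bouin's solution, washed, dried and weighed. Effect expressed as uterus dry weight (mg)/body weight (g) × 100; inhibition of estrone-stimulated growth.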

[3] = molecular target: T1, Estrogen receptor (Mus musculus); test: Anti-uterotrophic effect in mice at 0 ug; type: functional; method in brief: as §1
[4] = molecular target: T1, Estrogen receptor (Mus musculus); test: Inhibition of estrone-stimulated uterine growth in immature mice at 3 ug; type: functional; method in brief: as §1
[5] = molecular target: T1, Estrogen receptor (Mus musculus); test: Inhibition of estrone-stimulated uterine growth in immature mice at 10 ug; type: functional; method in brief: as §1
[6] = molecular target: T1, Estrogen receptor (Mus musculus); test: Anti-uterotrophic effect in mice at 3 ug; type: functional; method in brief: as §1
[7] = molecular target: T1, Estrogen receptor (Mus musculus); test: Anti-uterotrophic effect in mice at 30 ug; type: functional; method in brief: as §1
[8] = molecular target: T1, Estrogen receptor (Mus musculus); test: Anti-uterotrophic effect in mice at 100 ug; type: functional; method in brief: as §1
[9] = molecular target: T1, Estrogen receptor (Mus musculus); test: Anti-uterotrophic effect in mice at 10 ug; type: functional; method in brief: as §1
[10] = molecular target: T1, Estrogen receptor (Mus musculus)
[11] = molecular target: T1, Estrogen receptor (Mus musculus); test: Anti-uterotrophic effect in mice at 300 ug; type: functional; method in brief: as §1
[12] = molecular target: T1, Estrogen receptor (Mus musculus); test: Inhibition of estrone-stimulated uterine growth in immature mice at 300 ug; type: functional; method in brief: as §1
[13] = molecular target: T1, Estrogen receptor (Mus musculus); test: Inhibition of estrone-stimulated uterine growth in immature mice at 100 ug; type: functional; method in brief: as §1

SMILES: CCC(C)[C@@H](c1cccc(O)c1)[C@@H](c1cccc(O)c1)C(C)CC (stereo partly drawn)
relative binding affinity (RBA) [1]: 3

SMILES: CC(C)(C)[C@H](c1ccc(O)cc1)[C@H](c1ccc(O)cc1)C(C)(C)C
relative binding affinity (RBA) [1]: 1.5

SMILES: CC(C)[C@@H](c1cccc(O)c1)[C@@H](c1cccc(O)c1)C(C)C
relative binding affinity (RBA) [1]: 15

SMILES: CCC[C@H](c1ccc(O)cc1)[C@@H](CCC)c1ccc(O)cc1
relative binding affinity (RBA) [1]: 8

SMILES: CC(C)[C@@H](c1ccc(O)cc1)[C@@H](c1ccc(O)cc1)C(C)C
relative binding affinity (RBA) [1]: 30

SMILES: CC[C@H](c1ccc(O)cc1)[C@@H](CC)c1ccc(O)cc1
relative binding affinity (RBA) [1]: 25

SMILES: CC[C@H](c1cccc(O)c1)[C@@H](CC)c1cccc(O)c1
inhibition [2]: 51%
Effect [3]: 14.5
inhibition [4]: 20%
inhibition [5]: 39%
relative binding affinity (RBA) [1]: 11
Effect [6]: 40.1
Effect [7]: 30.2
Effect [8]: 32.7
inhibition [8]: 43%
Effect [9]: 34.1

SMILES: CC(C)CC(c1cccc(O)c1)[C@H](CC(C)C)c1cccc(O)c1 (single isomer, unassigned)
inhibition [2]: 19%
Effect [3]: 14.5
relative binding affinity (RBA) [1]: 0.5
Effect [11]: 38.2
Effect [7]: 40.3
Effect [8]: 37.9
inhibition [8]: 27%
inhibition [12]: 26%

SMILES: CCC[C@H](c1cccc(O)c1)[C@@H](CCC)c1cccc(O)c1
Effect [3]: 14.5
inhibition [13]: 37%
inhibition [5]: 14%
relative binding affinity (RBA) [1]: 4
Effect [11]: 33
Effect [7]: 40.8
Effect [8]: 34.7
Effect [9]: 42.1
inhibition [12]: 42%
inhibition ([12]; in the assay text read “30 ug” for “300 ug”): 18%

The next lines start with the values.

relative binding affinity (RBA) [1]: 1.5
SMILES: CC(C)C[C@H](c1ccc(O)cc1)[C@@H](CC(C)C)c1ccc(O)cc1

relative binding affinity (RBA) [1]: 0.7
SMILES: CC(C)(C)[C@H](c1cccc(O)c1)[C@H](c1cccc(O)c1)C(C)(C)C

relative binding affinity (RBA) [1]: 5
SMILES: CCC(C)[C@@H](c1ccc(O)cc1)[C@@H](c1ccc(O)cc1)C(C)CC (stereo partly drawn)

Effect [10]: 46.5
SMILES: C[C@]12CC[C@@H]3c4ccc(O)cc4CC[C@H]3[C@@H]1CCC2=O
